Where a SMILES comes first, the peptide text is derived from it. [ ]: non-standard residue; d: D form. Aib = CC(C)(N)C(=O)O
Key:
[1] = target: T1, Pituitary adenylate cyclase-activating polypeptide type I receptor (Homo sapiens, UniProt P41586); assay: Agonist activity at human recombinant PAC1 receptor expressed in CHO cells assessed as PACAP38-induced calcium mobilization by FLIPR assay; type: functional, cell-based
Outline: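 CHO cells stably expressing recombinant human PAC1, plated 24 h before assay, loaded with fluo-4 AM for 60 min at 37 °C in the dark, then rinsed into HBSS for 15 min at 37 °C. EC50 and efficacy came from nonlinear regression; 4-10 independent assays in duplicate.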
Target sequence in this assay (P41586 whole entry): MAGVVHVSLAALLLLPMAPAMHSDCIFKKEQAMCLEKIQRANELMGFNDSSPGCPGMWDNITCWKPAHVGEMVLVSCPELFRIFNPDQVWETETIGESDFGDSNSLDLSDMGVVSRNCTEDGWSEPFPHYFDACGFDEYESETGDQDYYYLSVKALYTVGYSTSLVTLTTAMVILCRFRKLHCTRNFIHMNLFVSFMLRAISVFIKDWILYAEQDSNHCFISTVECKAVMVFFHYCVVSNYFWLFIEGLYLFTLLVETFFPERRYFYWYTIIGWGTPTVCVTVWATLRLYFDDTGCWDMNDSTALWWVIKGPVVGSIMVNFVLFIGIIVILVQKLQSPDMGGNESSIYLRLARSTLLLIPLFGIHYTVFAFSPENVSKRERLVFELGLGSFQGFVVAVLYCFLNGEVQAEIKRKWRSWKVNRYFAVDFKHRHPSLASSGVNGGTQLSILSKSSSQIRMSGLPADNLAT

[2] = target: T1, Pituitary adenylate cyclase-activating polypeptide type I receptor; assay: Agonist activity at human recombinant PAC1 receptor expressed in CHO cells assessed as PACAP38-induced calcium mobilization by FLIPR assay relative to PACAP38; type: functional, cell-based
Outline: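 CHO cells stably expressing recombinant human PAC1, plated 24 h before assay, loaded with fluo-4 AM for 60 min at 37 °C in the dark, then rinsed into HBSS for 15 min at 37 °C. Peptide was added 18 s into a 150 s read (ex 480/em 525 nm), at final concentrations of 1 × 10-12 to 1 × 10^-5 M. Response was normalised to 1 × 10^-5 M PACAP38 on each plate. EC50 and efficacy came from nonlinear regression; 4-10 independent assays in duplicate.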
Target sequence in this assay (P41586 21-468 limits assumed): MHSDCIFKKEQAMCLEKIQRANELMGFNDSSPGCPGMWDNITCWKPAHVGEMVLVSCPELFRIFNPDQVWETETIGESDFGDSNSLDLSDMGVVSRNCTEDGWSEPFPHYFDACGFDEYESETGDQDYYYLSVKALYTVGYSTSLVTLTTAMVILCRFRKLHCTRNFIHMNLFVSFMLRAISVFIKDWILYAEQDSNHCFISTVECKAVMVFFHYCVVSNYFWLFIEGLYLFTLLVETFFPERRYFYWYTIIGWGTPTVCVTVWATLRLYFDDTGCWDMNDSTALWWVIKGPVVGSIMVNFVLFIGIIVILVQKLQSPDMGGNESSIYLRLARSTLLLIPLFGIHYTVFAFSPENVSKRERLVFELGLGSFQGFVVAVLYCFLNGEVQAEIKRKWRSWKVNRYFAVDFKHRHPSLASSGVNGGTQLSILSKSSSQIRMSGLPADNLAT

[3] = target: T1, Pituitary adenylate cyclase-activating polypeptide type I receptor; assay: Displacement of [125I]Ac-PACAP27 from human recombinant PAC1 receptor expressed in CHO cells by gamma- counter; type: cell-based
Target sequence in this assay (P41586 whole entry): as the sequence (P41586 whole entry) above

Row | SMILES | EC50 [1] [nM] | Emax [2] [%] | IC50 [3] [nM]
1 | CC[C@H](C)[C@H](NC(=O)CNC(=O)[C@H](CC(=O)O)N(C)C(=O)[C@H](CO)NC(=O)[C@@H](N)Cc1cnc[nH]1)C(=O)N[C@@H](Cc1ccccc1)C(=O)N[C@H](C(=O)N[C@@H](CC(=O)O)C(=O)N[C@@H](CO)C(=O)N[C@@H](Cc1ccc(O)cc1)C(=O)N[C@@H](CO)C(=O)N[C@@H](CCCNC(=N)N)C(=O)N[C@@H](Cc1ccc(O)cc1)C(=O)N[C@@H](CCCNC(=N)N)C(=O)N[C@@H](CCCCN)C(=O)N[C@@H](CCC(N)=O)C(=O)N[C@@H](CCSC)C(=O)N[C@@H](C)C(=O)N[C@H](C(=O)N[C@@H](CCCCN)C(=O)N[C@@H](CCCCN)C(=O)N[C@@H](Cc1ccc(O)cc1)C(=O)N[C@@H](CC(C)C)C(=O)N[C@@H](C)C(=O)N[C@@H](C)C(=O)N[C@H](C(=O)N[C@@H](CC(C)C)C(N)=O)C(C)C)C(C)C)[C@@H](C)O | 418 | 89.2 | 25.2
2 | CC[C@H](C)[C@H](NC(=O)CNC(=O)[C@H](CC(=O)O)NC(=O)[C@H](CO)NC(=O)[C@@H](N)Cc1cnc[nH]1)C(=O)N[C@@H](C)C(=O)N[C@H](C(=O)N[C@@H](CC(=O)O)C(=O)N[C@@H](CO)C(=O)N[C@@H](Cc1ccc(O)cc1)C(=O)N[C@@H](CO)C(=O)N[C@@H](CCCNC(=N)N)C(=O)N[C@@H](Cc1ccc(O)cc1)C(=O)N[C@@H](CCCNC(=N)N)C(=O)N[C@@H](CCCCN)C(=O)N[C@@H](CCC(N)=O)C(=O)N[C@@H](CCSC)C(=O)N[C@@H](C)C(=O)N[C@H](C(=O)N[C@@H](CCCCN)C(=O)N[C@@H](CCCCN)C(=O)N[C@@H](Cc1ccc(O)cc1)C(=O)N[C@@H](CC(C)C)C(=O)N[C@@H](C)C(=O)N[C@@H](C)C(=O)N[C@H](C(=O)N[C@@H](CC(C)C)C(=O)NCC(=O)N[C@@H](CCCCN)C(=O)N[C@@H](CCCNC(=N)N)C(=O)N[C@@H](Cc1ccc(O)cc1)C(=O)N[C@@H](CCCCN)C(=O)N[C@@H](CCC(N)=O)C(=O)N[C@@H](CCCNC(=N)N)C(=O)N[C@H](C(=O)N[C@@H](CCCCN)C(=O)N[C@@H](CC(N)=O)C(=O)N[C@@H](CCCCN)C(N)=O)C(C)C)C(C)C)C(C)C)[C@@H](C)O (H-HSDGIATDSYSRYRKQMAVKKYLAAVLGKRYKQRVKNK-NH2) | 17.3 | 50.4 | 208
3 | CC[C@H](C)[C@H](NC(=O)CNC(=O)[C@H](CC(=O)O)NC(=O)[C@H](CO)NC(=O)[C@@H](N)Cc1cnc[nH]1)C(=O)N1Cc2ccccc2CC1C(=O)N[C@H](C(=O)N[C@@H](CC(=O)O)C(=O)N[C@@H](CO)C(=O)N[C@@H](Cc1ccc(O)cc1)C(=O)N[C@@H](CO)C(=O)N[C@@H](CCCNC(=N)N)C(=O)N[C@@H](Cc1ccc(O)cc1)C(=O)N[C@@H](CCCNC(=N)N)C(=O)N[C@@H](CCCCN)C(=O)N[C@@H](CCC(N)=O)C(=O)N[C@@H](CCSC)C(=O)N[C@@H](C)C(=O)N[C@H](C(=O)N[C@@H](CCCCN)C(=O)N[C@@H](CCCCN)C(=O)N[C@@H](Cc1ccc(O)cc1)C(=O)N[C@@H](CC(C)C)C(=O)N[C@@H](C)C(=O)N[C@@H](C)C(=O)N[C@H](C(=O)N[C@@H](CC(C)C)C(N)=O)C(C)C)C(C)C)[C@@H](C)O (some centres undefined) | 564 | 65.9 | 2170
4 | CC[C@H](C)[C@H](NC(=O)CNC(=O)[C@H](CC(=O)O)NC(=O)[C@H](CO)NC(=O)[C@@H](N)Cc1cnc[nH]1)C(=O)N[C@@H](Cc1ccccc1)C(=O)N(C)[C@H](C(=O)N[C@@H](CC(=O)O)C(=O)N[C@@H](CO)C(=O)N[C@@H](Cc1ccc(O)cc1)C(=O)N[C@@H](CO)C(=O)N[C@@H](CCCNC(=N)N)C(=O)N[C@@H](Cc1ccc(O)cc1)C(=O)N[C@@H](CCCNC(=N)N)C(=O)N[C@@H](CCCCN)C(=O)N[C@@H](CCC(N)=O)C(=O)N[C@@H](CCSC)C(=O)N[C@@H](C)C(=O)N[C@H](C(=O)N[C@@H](CCCCN)C(=O)N[C@@H](CCCCN)C(=O)N[C@@H](Cc1ccc(O)cc1)C(=O)N[C@@H](CC(C)C)C(=O)N[C@@H](C)C(=O)N[C@@H](C)C(=O)N[C@H](C(=O)N[C@@H](CC(C)C)C(N)=O)C(C)C)C(C)C)[C@@H](C)O | 2120 | 35.4 | 2040
5 | CC[C@H](C)[C@H](NC(=O)CNC(=O)[C@H](CC(=O)O)NC(=O)[C@H](CO)NC(=O)[C@@H](N)Cc1cnc[nH]1)C(=O)N[C@H](Cc1ccccc1)C(=O)N[C@H](C(=O)N[C@@H](CC(=O)O)C(=O)N[C@@H](CO)C(=O)N[C@@H](Cc1ccc(O)cc1)C(=O)N[C@@H](CO)C(=O)N[C@@H](CCCNC(=N)N)C(=O)N[C@@H](Cc1ccc(O)cc1)C(=O)N[C@@H](CCCNC(=N)N)C(=O)N[C@@H](CCCCN)C(=O)N[C@@H](CCC(N)=O)C(=O)N[C@@H](CCSC)C(=O)N[C@@H](C)C(=O)N[C@H](C(=O)N[C@@H](CCCCN)C(=O)N[C@@H](CCCCN)C(=O)N[C@@H](Cc1ccc(O)cc1)C(=O)N[C@@H](CC(C)C)C(=O)N[C@@H](C)C(=O)N[C@@H](C)C(=O)N[C@H](C(=O)N[C@@H](CC(C)C)C(=O)NCC(=O)N[C@@H](CCCCN)C(=O)N[C@@H](CCCNC(=N)N)C(=O)N[C@@H](Cc1ccc(O)cc1)C(=O)N[C@@H](CCCCN)C(=O)N[C@@H](CCC(N)=O)C(=O)N[C@@H](CCCNC(=N)N)C(=O)N[C@H](C(=O)N[C@@H](CCCCN)C(=O)N[C@@H](CC(N)=O)C(=O)N[C@@H](CCCCN)C(N)=O)C(C)C)C(C)C)C(C)C)[C@@H](C)O | 1840 | 93.2 | 951

These reach a lower EC50 [1]. Values come first.

Row | EC50 [1] [nM] | Emax [2] [%] | IC50 [3] [nM] | SMILES
6 | 7.6 | 98.6 | 7.2 | CC[C@H](C)[C@H](NC(=O)CNC(=O)[C@@H](CC(=O)O)NC(=O)[C@H](CO)NC(=O)[C@@H](N)Cc1cnc[nH]1)C(=O)N[C@@H](Cc1ccccc1)C(=O)N[C@H](C(=O)N[C@@H](CC(=O)O)C(=O)N[C@@H](CO)C(=O)N[C@@H](Cc1ccc(O)cc1)C(=O)N[C@@H](CO)C(=O)N[C@@H](CCCNC(=N)N)C(=O)N[C@@H](Cc1ccc(O)cc1)C(=O)N[C@@H](CCCNC(=N)N)C(=O)N[C@@H](CCCCN)C(=O)N[C@@H](CCC(N)=O)C(=O)N[C@@H](CCSC)C(=O)N[C@@H](C)C(=O)N[C@H](C(=O)N[C@@H](CCCCN)C(=O)N[C@@H](CCCCN)C(=O)N[C@@H](Cc1ccc(O)cc1)C(=O)N[C@@H](CC(C)C)C(=O)N[C@@H](C)C(=O)N[C@@H](C)C(=O)N[C@H](C(=O)N[C@@H](CC(C)C)C(=O)NCC(=O)N[C@@H](CCCCN)C(=O)N[C@@H](CCCNC(=N)N)C(=O)N[C@@H](Cc1ccc(O)cc1)C(=O)N[C@@H](CCCCN)C(=O)N[C@@H](CCC(N)=O)C(=O)N[C@@H](CCCNC(=N)N)C(=O)N[C@H](C(=O)N[C@@H](CCCCN)C(=O)N[C@@H](CC(N)=O)C(=O)N[C@@H](CCCCN)C(N)=O)C(C)C)C(C)C)C(C)C)[C@@H](C)O
7 | 5.1 | 105 | 7.9 | CC[C@H](C)[C@H](NC(=O)CNC(=O)[C@H](CC(=O)O)NC(=O)[C@H](C)NC(=O)[C@@H](N)Cc1cnc[nH]1)C(=O)N[C@@H](Cc1ccccc1)C(=O)N[C@H](C(=O)N[C@@H](CC(=O)O)C(=O)N[C@@H](CO)C(=O)N[C@@H](Cc1ccc(O)cc1)C(=O)N[C@@H](CO)C(=O)N[C@@H](CCCNC(=N)N)C(=O)N[C@@H](Cc1ccc(O)cc1)C(=O)N[C@@H](CCCNC(=N)N)C(=O)N[C@@H](CCCCN)C(=O)N[C@@H](CCC(N)=O)C(=O)N[C@@H](CCSC)C(=O)N[C@@H](C)C(=O)N[C@H](C(=O)N[C@@H](CCCCN)C(=O)N[C@@H](CCCCN)C(=O)N[C@@H](Cc1ccc(O)cc1)C(=O)N[C@@H](CC(C)C)C(=O)N[C@@H](C)C(=O)N[C@@H](C)C(=O)N[C@H](C(=O)N[C@@H](CC(C)C)C(=O)NCC(=O)N[C@@H](CCCCN)C(=O)N[C@@H](CCCNC(=N)N)C(=O)N[C@@H](Cc1ccc(O)cc1)C(=O)N[C@@H](CCCCN)C(=O)N[C@@H](CCC(N)=O)C(=O)N[C@@H](CCCNC(=N)N)C(=O)N[C@H](C(=O)N[C@@H](CCCCN)C(=O)N[C@@H](CC(N)=O)C(=O)N[C@@H](CCCCN)C(N)=O)C(C)C)C(C)C)C(C)C)[C@@H](C)O (H-HADGIFTDSYSRYRKQMAVKKYLAAVLGKRYKQRVKNK-NH2)
8 | 3.3 | 84 | 9.2 | CC[C@H](C)[C@H](NC(=O)C(C)(C)NC(=O)[C@H](CC(=O)O)NC(=O)[C@H](CO)NC(=O)[C@@H](N)Cc1cnc[nH]1)C(=O)N[C@@H](Cc1ccccc1)C(=O)N[C@H](C(=O)N[C@@H](CC(=O)O)C(=O)N[C@@H](CO)C(=O)N[C@@H](Cc1ccc(O)cc1)C(=O)N[C@@H](CO)C(=O)N[C@@H](CCCNC(=N)N)C(=O)N[C@@H](Cc1ccc(O)cc1)C(=O)N[C@@H](CCCNC(=N)N)C(=O)N[C@@H](CCCCN)C(=O)N[C@@H](CCC(N)=O)C(=O)N[C@@H](CCSC)C(=O)N[C@@H](C)C(=O)N[C@H](C(=O)N[C@@H](CCCCN)C(=O)N[C@@H](CCCCN)C(=O)N[C@@H](Cc1ccc(O)cc1)C(=O)N[C@@H](CC(C)C)C(=O)N[C@@H](C)C(=O)N[C@@H](C)C(=O)N[C@H](C(=O)N[C@@H](CC(C)C)C(=O)NCC(=O)N[C@@H](CCCCN)C(=O)N[C@@H](CCCNC(=N)N)C(=O)N[C@@H](Cc1ccc(O)cc1)C(=O)N[C@@H](CCCCN)C(=O)N[C@@H](CCC(N)=O)C(=O)N[C@@H](CCCNC(=N)N)C(=O)N[C@H](C(=O)N[C@@H](CCCCN)C(=O)N[C@@H](CC(N)=O)C(=O)N[C@@H](CCCCN)C(N)=O)C(C)C)C(C)C)C(C)C)[C@@H](C)O (H-HSD[Aib]IFTDSYSRYRKQMAVKKYLAAVLGKRYKQRVKNK-NH2)
